An excerpt weighted towards active compounds, which were near 9.8% of everything screened.
Lmaj promast: reduces viability of Leishmania major promastigotes. resazurin fluorescence viability. inhibition, % at 10 µM. actives 9% (n = 200,000); in the data active = inhibition above about 50%;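 note: promastigotes grown with compound for 44 hours at 28 °C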
m-calpain inh: blocks pig calpain II enzyme activity; purified calpain II, fluorogenic peptide substrate, 30 min; inhibition, % at 16 µM; actives 0.37% (n = 220,000); AID 1236;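 active = inhibition above about 50%, limit read from the data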
Rad51 HR inh: blocks human Rad51 in homologous recombination; Q06609; hRad51 DNA strand exchange, fluorescence dequenching; inhibition, % at 10 µM; actives 0.085% (n = 200,000); AID 1385;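 active = inhibition above 40% at the single screening dose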;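 note: 0% = DMSO control wells and 100% = blanks with heterologous ssDNA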
Target sequence (Q06609 whole entry, looked up): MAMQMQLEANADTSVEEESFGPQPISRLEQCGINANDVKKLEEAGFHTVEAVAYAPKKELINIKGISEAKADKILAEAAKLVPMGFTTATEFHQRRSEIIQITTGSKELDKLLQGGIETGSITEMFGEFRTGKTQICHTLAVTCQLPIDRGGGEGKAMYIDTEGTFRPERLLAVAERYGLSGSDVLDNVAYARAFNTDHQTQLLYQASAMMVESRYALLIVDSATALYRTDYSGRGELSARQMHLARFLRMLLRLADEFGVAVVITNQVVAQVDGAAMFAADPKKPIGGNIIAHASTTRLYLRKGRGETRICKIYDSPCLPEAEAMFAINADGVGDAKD
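Assay system: Human Rad51 nucleoprotein filaments preassembled on unlabelled ssDNA | Reagent: Donor/quencher-labelled 47-bp dsDNA substrate | Doses: One concentration, 10 µM final | Times: 37 °C 15-min filament assembly, 30-min compound preincubation, 15-min exchange | Technique: Fluorescein emission 520 nm, excitation 485 nm | Benchmarks: Plate control and blank wells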
PMI act hi M6P: increases human PMI activity with near-saturating mannose 6-phosphate. P34949. coupled PMI enzyme assay, resazurin fluorescence, 20 min; stronger effect = higher value; 1 = untreated enzyme, 0 = substrate-free blank. activation factor at 20 µM. actives 0.34% (n = 190,000);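 active = activation factor of 2 or more at 20 µM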
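Test system – human PMI in coupled enzyme assay · Timing – 20 min incubation at room temperature · Detection – Diaphorase-driven resazurin-to-resorufin fluorescence, excitation 544, emission 590 nm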
WT yeast gro inh: growth inhibition of WT yeast, mitochondrial fusion screen | mitochondrial fusion phenotypic screen, WT strain | actives 2.1% (n = 190,000) | inhibition, % at 10 µM; in the data active = inhibition above about 58%; tested in S. cerevisiae
PMI act: phosphomannose isomerase (human) activation. P34949. purified human PMI, coupled resazurin fluorescence, 20 min; stronger effect = higher value; 1 = vehicle control, 0 substrate-free wells. activation factor at 20 µM. actives 0.005% (n = 190,000);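 active = activation factor of 2 or more at 20 µM, relative to plate controls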
Starred values were filed as active, the others as inactive.

Screening CC1(c2ccccc2)CC(C)(C)N(C(=O)CSc2nnc(N)s2)c2ccccc21 (centres undefined) returned Lmaj promast 14.7, m-calpain inh 7.0, Rad51 HR inh 4.8, PMI act hi M6P 0.9, WT yeast gro inh 14.6 and PMI act 0.9.
For Cc1cccc(N2C(=O)CN(Cc3sccc3C)C2=S)c1 the results were Lmaj promast 22.0, m-calpain inh 7.3, Rad51 HR inh 5.9, PMI act hi M6P 1.1, WT yeast gro inh 13.7 and PMI act 1.
Screening CCS(=O)(=O)C(C)(CCl)C(=O)Nc1ccc(C(=O)OC)cc1 (centres undefined) returned m-calpain inh -18.8 and Rad51 HR inh 0.7.
For CCCOc1ccc(OCCOCCNCc2ccccc2)cc1 the results were Lmaj promast 98.1*, m-calpain inh -15.9, Rad51 HR inh -3.8, PMI act hi M6P 1, WT yeast gro inh 14.4 and PMI act 1.
`CCOC(=O)N1CCN(CC(=O)Nc2cccc(Br)c2)CC1` gave Lmaj promast -5.0, m-calpain inh -1.3, Rad51 HR inh -1.6, PMI act hi M6P 1, WT yeast gro inh 6.5 and PMI act 1.
`OCCN1CCN(CC(O)COCc2ccc3c(c2)OCO3)CC1` (centres undefined) gave Lmaj promast -4.3, m-calpain inh 10.3, Rad51 HR inh 0.5, PMI act hi M6P 1.3, WT yeast gro inh -5.6 and PMI act 1.3.
Cc1ccc2nc3ccc(N4CCCCCCC4)nn3c(=O)c2c1 was read as Lmaj promast 25.8, m-calpain inh -57.2, Rad51 HR inh 3.9, PMI act hi M6P 1, WT yeast gro inh 11.9 and PMI act 1.
`NC(=S)n1[nH]c(-c2ccc([N+](=O)[O-])cc2)c(N=Nc2ccc(O)cc2)c1=O` gave Lmaj promast 97.5*, m-calpain inh -42.2, PMI act hi M6P 1, WT yeast gro inh -14.2 and PMI act 0.9.
`Cc1cccc(NC(=O)c2ccc(COc3ccc(Cl)cc3Cl)o2)n1` gave Lmaj promast 4.7, m-calpain inh 38.8, Rad51 HR inh -5.7, PMI act hi M6P 1, WT yeast gro inh 59.7* and PMI act 0.9.
O=c1oc2ccccc2cc1-c1nc2c(s1)CCc1ccccc1-2 was read as Lmaj promast -3.4, m-calpain inh -73.5, Rad51 HR inh -27.3, PMI act hi M6P 0.6, WT yeast gro inh 0.3 and PMI act 0.8.
Screening Cc1cccc(NC(=S)N(Cc2cccs2)Cc2cc3cc(C)ccc3[nH]c2=O)c1 returned Lmaj promast 26.1, m-calpain inh 14.2, PMI act hi M6P 0.9, WT yeast gro inh 34.7 and PMI act 0.9.
c1ccc2c(Cn3ccnc3)c[nH]c2c1 was read as Lmaj promast 34.6, m-calpain inh 10.4, Rad51 HR inh -3.3, PMI act hi M6P 0.9, WT yeast gro inh 3.6 and PMI act 0.9.
For Cc1cccn2c(=O)c3cc(C(N)=S)c(=N)n(CCCN4CCOCC4)c3nc12 the results were Lmaj promast 64.2*, m-calpain inh -59.8, Rad51 HR inh 27.9, PMI act hi M6P 0.6, WT yeast gro inh 11.6 and PMI act 0.8.
Cc1cc2oc(=O)cc(CN3CCN(S(=O)(=O)c4cccs4)CC3)c2cc1C was read as Lmaj promast 81.2*, m-calpain inh -19.3, Rad51 HR inh 4.5, PMI act hi M6P 1, WT yeast gro inh 13.4 and PMI act 1.
Cc1nc(NCc2ccco2)c2c3c(sc2n1)CCC3 was read as Lmaj promast 14.3, m-calpain inh -46.0, Rad51 HR inh -2.5, PMI act hi M6P 1.1, WT yeast gro inh -3.5 and PMI act 1.1.
`O=C(CSc1nnc(-c2ccccc2)c(-c2ccccc2)n1)Nc1ccc(Br)cn1` gave Lmaj promast 66.3*, m-calpain inh -0.5, Rad51 HR inh 3.7, PMI act hi M6P 0.9, WT yeast gro inh 30.2 and PMI act 0.9.
For O=C(/C=C/c1ccc(Br)o1)NCc1ccccc1 the results were Lmaj promast -4.0, m-calpain inh -43.6, Rad51 HR inh 10.1, PMI act hi M6P 1.1, WT yeast gro inh 10.5 and PMI act 1.2.
`Cc1ccc(S(=O)(=O)Oc2ccccc2/C=N/N=C(N)N)cc1` gave Lmaj promast 73.9*, m-calpain inh 26.7, Rad51 HR inh 6.5, PMI act hi M6P 0.9, WT yeast gro inh -18.2 and PMI act 0.9.
For CCc1ccccc1N(C1=NCCCS1)S(=O)(=O)c1ccc(C(C)(C)C)cc1 the results were Lmaj promast 33.0, m-calpain inh 9.6, PMI act hi M6P 1, WT yeast gro inh 66.0* and PMI act 0.9.
Screening Cc1cc(S(=O)(=O)N2CCN(c3ccccc3C)CC2)ccc1F returned Lmaj promast -2.5, m-calpain inh -1.3, Rad51 HR inh -0.1, PMI act hi M6P 0.9, WT yeast gro inh 61.2* and PMI act 0.9.
`Clc1cccc(Cl)c1Cn1ccc(C2CC2)n1` gave Lmaj promast 3.4, m-calpain inh 12.9, Rad51 HR inh -3.6, PMI act hi M6P 1, WT yeast gro inh -11.0 and PMI act 1.1.
Nc1ccc(C(=O)OCC(=O)Nc2ccc3c(c2)OCO3)cc1[N+](=O)[O-] was read as Lmaj promast 69.3*, m-calpain inh 29.9, Rad51 HR inh -1.1, PMI act hi M6P 0.7, WT yeast gro inh -1.6 and PMI act 0.8.
For CC1CN(C2CCN(S(=O)(=O)c3ccc(F)cc3)CC2)CC(C)O1 (centres undefined) the results were Lmaj promast 91.0*, m-calpain inh 3.7, Rad51 HR inh 1.4, PMI act hi M6P 1, WT yeast gro inh 42.8 and PMI act 0.9.
`O=C(NC1CCN(Cc2ccccc2)CC1)C1COc2ccccc2O1` (centres undefined) gave Lmaj promast 92.3*, m-calpain inh -8.4, Rad51 HR inh -2.5, PMI act hi M6P 1, WT yeast gro inh 16.5 and PMI act 1.
Screening COc1ccc(OC)c(N/C(=N/C(=S)Nc2ccccc2)Nc2nc(C)cc(C)n2)c1 returned m-calpain inh -6.7 and Rad51 HR inh 10.6.
Screening CCOC(=O)N1CCN(CC(=O)Nc2ccc(Oc3ccccc3)cc2)CC1 returned Lmaj promast 97.1*, m-calpain inh -2.0, PMI act hi M6P 1 and PMI act 1.
Screening C/C(=N\NC(=O)c1cccc(N/N=C(\C)c2ccco2)c1)c1ccco1 returned Lmaj promast -13.8, m-calpain inh -91.2, Rad51 HR inh -0.5, PMI act hi M6P 0.8, WT yeast gro inh -7.9 and PMI act 1.1.
For CN(C)C(=O)COC(=O)c1ccccc1Nc1ccc(SC(F)F)cc1 the results were Lmaj promast -5.0, m-calpain inh 1.8, Rad51 HR inh -5.9, PMI act hi M6P 0.9, WT yeast gro inh 31.5 and PMI act 0.8.

Screening results: PubChem, several laboratories
